Test results: ChEMBL document CHEMBL1129574, “Synthesis, structure-activity relationships, and pharmacokinetic properties of dihydroorotate dehydrogenase inhibitors: 2-cyano-3-cyclopropyl-3-hydroxy-N-[3'-methyl-4'-(trifluoromethyl)phenyl ] propenamide and related compounds” (J Med Chem, 1996)

What was measured:
[1] = biological target: Dihydroorotate dehydrogenase (quinone), mitochondrial (Rattus norvegicus, UniProt Q63707); experiment: Inhibitory concentration tested against enzyme dihydroorotate dehydrogenase in rat
Sequence of Dihydroorotate dehydrogenase (quinone), mitochondrial (Rattus norvegicus, UniProt Q63707) (Q63707 whole entry): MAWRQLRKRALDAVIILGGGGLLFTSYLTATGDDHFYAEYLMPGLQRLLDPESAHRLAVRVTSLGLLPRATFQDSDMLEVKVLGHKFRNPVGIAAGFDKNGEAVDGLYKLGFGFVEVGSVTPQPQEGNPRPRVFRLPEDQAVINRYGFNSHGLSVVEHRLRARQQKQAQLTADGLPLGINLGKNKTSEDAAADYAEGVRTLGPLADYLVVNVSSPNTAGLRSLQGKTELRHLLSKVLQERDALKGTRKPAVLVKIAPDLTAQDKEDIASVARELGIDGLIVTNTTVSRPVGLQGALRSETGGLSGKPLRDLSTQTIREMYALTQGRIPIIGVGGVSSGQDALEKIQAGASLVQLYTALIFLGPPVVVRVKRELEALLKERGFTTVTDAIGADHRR

Mus musculus [2] = experiment: In vivo ability to inhibit delayed type hypersensitivity in mouse at a concentration of 100 mg/kg; type: functional
How it was run: (§1)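 Male CD-1 mice (25–30 g, n = 8-16) sensitized day 0 by s.c. 1 mg methylated BSA in saline/Freund's complete adjuvant; negative controls saline/FCA. Day 7 challenge: MBSA 0.1 mg into right hind footpad, saline in left. Oral dosing once daily days 4–6 plus twice on day 7 (1 h before, 6 h after challenge). Paw edema read 24 h post-challenge; Student's t-test.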

Rattus norvegicus [3] = experiment: Compound was tested in vivo for its ability to inhibit DTH(delayed type hypersensitivity )in rat at a concentration of 50 mg/kg; type: functional
How it was run: (§2)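 Male CFHB rats (160-180 g, n=7-12) sensitized day 0 by tail-base s.c. FCA (0.4 mg M. tuberculosis in liquid paraffin); controls got incomplete adjuvant. Day 7 challenge: soluble M. tuberculosis extract 0.4 mg into right hind footpad, saline in left. Oral dosing once daily days 4-6 and twice day 7 (1 h before, 6 h after). Edema read at 24 h; Student's t-test.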

[4] = t1/2 in mouse plasma after oral dose (30/mg/Kg); type: ADME, organism-based
How it was run: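 Male CD-1 mice (25–32 g, n=5/time point) gavaged orally 30 mg/kg (10 mL/kg). Blood by exsanguination under ether at 0, 1, 3, 6, 24, 48, 72 h, pooled per time point, heparinized; plasma stored −20 °C. Drug quantified by reversed-phase HPLC (ODS, pH 7 phosphate/acetonitrile 65:35, UV 300 nm) with internal standard and spiked-plasma calibration.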

[5] = t1/2 in rat plasma after oral dose (10 mg/kg); type: ADME, organism-based
How it was run: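 Male Wistar CFHB rats (190–220 g, n=3/time point) given 10 mg/kg orally by gavage (10 mL/kg). Cardiac-puncture blood under ether at 0, 1, 3, 6, 24, 48, 72 h, individual heparinized samples; plasma kept at −20 °C. Levels by HPLC (ODS column, 0.1 M pH 7 phosphate 65%/acetonitrile 35%, UV 300 nm), internal standard, peak-area calibration from spiked blank plasma.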

[6] = biological target: Dihydroorotate dehydrogenase (quinone), mitochondrial (Mus musculus, UniProt O35435); experiment: Inhibitory concentration tested on enzyme dihydroorotate dehydrogenase in mouse
Sequence of Dihydroorotate dehydrogenase (quinone), mitochondrial (Mus musculus, UniProt O35435) (O35435 whole entry): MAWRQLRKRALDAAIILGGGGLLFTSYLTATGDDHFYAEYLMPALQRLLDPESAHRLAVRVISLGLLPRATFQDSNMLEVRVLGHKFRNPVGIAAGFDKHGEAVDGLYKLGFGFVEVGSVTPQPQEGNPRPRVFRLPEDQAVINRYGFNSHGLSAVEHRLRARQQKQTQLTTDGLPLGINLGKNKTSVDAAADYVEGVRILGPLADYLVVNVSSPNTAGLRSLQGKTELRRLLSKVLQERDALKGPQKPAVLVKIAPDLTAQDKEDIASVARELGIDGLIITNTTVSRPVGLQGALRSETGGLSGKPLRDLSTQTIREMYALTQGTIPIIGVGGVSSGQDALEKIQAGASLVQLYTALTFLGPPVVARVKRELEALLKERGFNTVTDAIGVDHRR

Mus musculus [7] = experiment: Compound was tested in vivo for its ability to inhibit DTH(delayed type hypersensitivity ) in mouse at a concentration of 30 mg/kg; type: functional; how it was run: as §1
Rattus norvegicus [8] = experiment: Compound was tested in vivo for its ability to inhibit DTH(delayed type hypersensitivity ) in rat at a concentration of 10 mg/kg; type: functional; how it was run: as §2
Rattus norvegicus [9] = experiment: Compound was tested in vivo for its ability to inhibit DTH(delayed type hypersensitivity ) in rat at a concentration of 1 mg/kg; type: functional; how it was run: as §2
Mus musculus [10] = experiment: In vivo for its ability to inhibit delayed type hypersensitivity in mouse following 30 mg/kg administration.; type: functional; how it was run: as §1
Rattus norvegicus [11] = experiment: Compound was tested in vivo for its ability to inhibit DTH(delayed type hypersensitivity )in rat at a concentration of 1 mg/kg; type: functional; how it was run: as §2
Rattus norvegicus [12] = experiment: Compound was tested in vivo for its ability to inhibit DTH(delayed type hypersensitivity )in rat at a concentration of 50 mg/kg
Mus musculus [13] = experiment: Compound was tested in vivo for its ability to inhibit DTH(delayed type hypersensitivity )in mouse at a concentration of 30 mg/kg.; type: functional; how it was run: as §1
Mus musculus [14] = experiment: Compound was tested in vivo for its ability to inhibit DTH(delayed type hypersensitivity ) in mouse at a concentration of 10 mg/kg; type: functional; how it was run: as §1
Rattus norvegicus [15] = experiment: In vivo for its ability to inhibit delayed type hypersensitivity in rat following 10 mg/kg administration.

Structure (SMILES)	IC50 [1] [nM]	inhibition in vivo at 100 mg/kg (Mus musculus [2]) [%]	inhibition in vivo at 50 mg/kg (Rattus norvegicus [3]) [%]	half-life [4] [h]	half-life [5] [h]	IC50 [6] [nM]	inhibition in vivo at 30 mg/kg (Mus musculus [7]) [%]	inhibition in vivo at 10 mg/kg (Rattus norvegicus [8]) [%]	inhibition in vivo at 1 mg/kg (Rattus norvegicus [9]) [%]	inhibition in vivo at 30 mg/kg (Mus musculus [10]) [%]	inhibition in vivo at 1 mg/kg (Rattus norvegicus [11]) [%]	inhibition in vivo at 50 mg/kg (Rattus norvegicus [12]) [%]	inhibition in vivo at 30 mg/kg (Mus musculus [13]) [%]	inhibition in vivo at 10 mg/kg (Mus musculus [14]) [%]	inhibition in vivo at 10 mg/kg (Rattus norvegicus [15]) [%]
N#C/C(C(=O)Nc1ccc(CCc2ccccc2)cc1)=C(/O)C1CC1	138	5	51												
N#C/C(C(=O)Nc1ccc(C#N)cc1)=C(/O)C1CC1	53			6	5	42	73	47							
N#C/C(C(=O)Nc1ccc(SC(F)(F)F)cc1)=C(/O)C1CC1				6	2	100	39		58						
N#C/C(C(=O)Nc1ccc(Br)cc1)=C(/O)C1CC1	79			33	20	36	64	58							
Cc1cc(NC(=O)/C(C#N)=C(\O)C2CC2)ccc1SC(F)(F)F	11			10	13	178				55	68				
N#C/C(C(=O)Nc1ccc([N+](=O)[O-])cc1)=C(/O)C1CC1	21			8	4	50				64		90			
N#C/C(C(=O)Nc1ccc(OC(F)(F)F)cc1)=C(/O)C1CC1	5			42	22	173					78		85		
N#C/C(C(=O)Nc1ccc(C(F)(F)F)cc1)=C(/O)c1ccc(C(F)(F)F)cc1	> 10000					> 10000								17	16
